Laboratory results taken from ChEMBL document CHEMBL3045710, “Antifungal activity of 4'-(2,6,6-Trimethyl-2-cyclohexen-1-yl)-3'-butene-2'-ketoxime N-O-alkyl ethers” (2010).
In brackets after ≈: the same amount, converted by molar mass. Activity calls are given as the source filed them. The calls are words filed in the database; no cut-off is given here.

Legend:
[1] = tested on: Macrophomina phaseolina; experiment: Antifungal activity against Macrophomina phaseolina assessed as growth inhibition at 28 degC; type: functional; details: read-out: ED50 (the source's name)
Procedure, shortened: (§1)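 Poisoned food technique on PDA: compound in acetone added to medium at 1000, 500, 250, 125, 100, 50, 25 and 10 μg/mL (final in medium). Acetone 1 mL serves as the control. A 5 mm mycelial disk from a 2-week-old colony is placed centrally. Plates are incubated at 28 °C until control growth is nearly complete. Colony diameter is measured and %inhibition = (C−T)/C×100, four replicates. ED50 is obtained by probit analysis of Abbott-corrected inhibition.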

[2] = tested on: Athelia rolfsii; experiment: Antifungal activity against Athelia rolfsii assessed as growth inhibition at 28 degC; type: functional; details: Agroathelia rolfsii; read-out: ED50 (the source's name); procedure, shortened: as §1
[3] = tested on: Sclerotinia sclerotiorum; experiment: Antifungal activity against Sclerotinia sclerotiorum assessed as growth inhibition at 28 degC; type: functional; details: read-out: ED50 (the source's name); procedure, shortened: as §1
[4] = tested on: Macrophomina phaseolina; experiment: Antifungal activity against Rhizoctonia bataticola assessed as growth inhibition at 28 degC; type: functional; details: read-out: ED50 (the source's name); procedure, shortened: as §1
[5] = tested on: Sclerotinia sclerotiorum; experiment: Antifungal activity against Sclerotinia sclerotiorum infected pea plants assessed as healthy plants at 5 % aqueous emulsion measured on day 21; type: functional
Procedure, shortened: (§2)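 Greenhouse pea assay: S. sclerotiorum inoculum grown in potato dextrose broth, homogenized and mixed into autoclaved, sieved composted soil, then incubated 5-7 days at ~25 °C. Formulated compound is applied as 1 or 5% aqueous emulsion at 5.0 mL per 150 cm3 soil and held 7 days in sealed bags. Symptoms (water-soaked spots) and symptomless plants are scored 7, 14 and 21 days after transplanting, 20 plants per treatment.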

[6] = tested on: Sclerotinia sclerotiorum; experiment: Antifungal activity against Sclerotinia sclerotiorum infected pea plants assessed as healthy plants at 1 % aqueous emulsion measured on day 7; type: functional; procedure, shortened: as §2
[7] = tested on: Sclerotinia sclerotiorum; experiment: Antifungal activity against Sclerotinia sclerotiorum infected pea plants assessed as prevention of water soaked spots at 5 % aqueous emulsion measured on day 21; type: functional, organism-based; procedure, shortened: as §2
[8] = tested on: Sclerotinia sclerotiorum; experiment: Antifungal activity against Sclerotinia sclerotiorum infected pea plants assessed as healthy plants at 1 % aqueous emulsion measured on day 21; type: functional; procedure, shortened: as §2
[9] = tested on: Sclerotinia sclerotiorum; experiment: Antifungal activity against Sclerotinia sclerotiorum infected pea plants assessed as healthy plants at 0.364 mL of ai/150cm'3 measured after 14 days; type: functional
Procedure, shortened: (§3)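 S. sclerotiorum inoculum was grown in potato dextrose broth at 27 °C for 7 days, then in water at 20 °C for 3-4 weeks, then homogenized, filtered and sonicated. It was mixed into sieved, autoclaved compost soil and held about 25 °C for 5-7 days. Fungicide was incorporated and soil was bagged 7 days. Pea was transplanted. Symptomless plants were scored at 7, 14 and 21 days (20 plants/treatment, six trials), arcsine-square-root transformed, repeated-measures ANOVA.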

[10] = tested on: Sclerotinia sclerotiorum; experiment: Antifungal activity against Sclerotinia sclerotiorum infected pea plants assessed as healthy plants at 0.364 mL of ai/150cm'3 measured after 21 days; type: functional; procedure, shortened: as §3

Compound	EC50 [1] [µg/mL]	EC50 [2] [µg/mL]	EC50 [3] [µg/mL]	EC50 [4] [µg/mL]	Activity [5] [%]	Activity [6] [%]	Activity [7]	Activity [8] [%]	Activity [9] [%]	Activity [10] [%]
CCCCCCO/N=C(C)\C=C\C1C(C)=CCCC1(C)C (configuration not stated)	963 (≈ 3300 µM)	912 (≈ 3130 µM)	244 (≈ 837 µM)	327 (≈ 1120 µM)						
CCCCO/N=C(C)\C=C\C1C(C)=CCCC1(C)C (configuration not stated)	174 (≈ 660 µM)	88.9 (≈ 337 µM)	164 (≈ 621 µM)	114 (≈ 431 µM)						
CCCCCCCO/N=C(C)\C=C\C1C(C)=CCCC1(C)C (configuration not stated)	1090 (≈ 3570 µM)	956 (≈ 3130 µM)	419 (≈ 1370 µM)	566 (≈ 1850 µM)						
CCCCCCO/N=C(C)/C=C/C1C(C)=CCCC1(C)C (configuration not stated)	751 (≈ 2580 µM)	573 (≈ 1970 µM)	428 (≈ 1470 µM)	895 (≈ 3070 µM)						
CCO/N=C(C)/C=C/C1C(C)=CCCC1(C)C (configuration not stated)	732 (≈ 3110 µM)	410 (≈ 1740 µM)	295 (≈ 1250 µM)	393 (≈ 1670 µM)						
CC1=CCCC(C)(C)C1/C=C/C(C)=N/OCC(C)C (configuration not stated)	103 (≈ 391 µM)	45.2 (≈ 172 µM)	94.1 (≈ 357 µM)	50.6 (≈ 192 µM)						
CCCCO/N=C(C)/C=C/C1C(C)=CCCC1(C)C (configuration not stated)	101 (≈ 382 µM)	113 (≈ 430 µM)	107 (≈ 408 µM)	67.9 (≈ 258 µM)						
CC1=CCCC(C)(C)C1/C=C/C(C)=N/OCCC(C)C (configuration not stated)	666 (≈ 2400 µM)	257 (≈ 927 µM)	273 (≈ 986 µM)	723 (≈ 2600 µM)						
CCCCCO/N=C(C)\C=C\C1C(C)=CCCC1(C)C (configuration not stated)	31.1 (≈ 112 µM)	41.6 (≈ 150 µM)	21.4 (≈ 77.1 µM)	57.6 (≈ 207 µM)	>90	65	Active	40		
CCCCCCCCCCO/N=C(C)/C=C/C1C(C)=CCCC1(C)C (configuration not stated)	957 (≈ 2750 µM)	842 (≈ 2420 µM)	681 (≈ 1960 µM)	1940 (≈ 5590 µM)						
CCCCCCCCCCO/N=C(C)\C=C\C1C(C)=CCCC1(C)C (configuration not stated)	1760 (≈ 5060 µM)	1110 (≈ 3190 µM)	477 (≈ 1370 µM)	2060 (≈ 5920 µM)						
CO/N=C(C)/C=C/C1C(C)=CCCC1(C)C (configuration not stated)	307 (≈ 1380 µM)	238 (≈ 1070 µM)	442 (≈ 2000 µM)	388 (≈ 1750 µM)						
CCO/N=C(C)\C=C\C1C(C)=CCCC1(C)C (configuration not stated)	394 (≈ 1670 µM)	415 (≈ 1760 µM)	261 (≈ 1110 µM)	246 (≈ 1050 µM)						
CCCO/N=C(C)/C=C/C1C(C)=CCCC1(C)C (configuration not stated)	181 (≈ 727 µM)	101 (≈ 406 µM)	257 (≈ 1030 µM)	32.4 (≈ 130 µM)						
CO/N=C(C)\C=C\C1C(C)=CCCC1(C)C (configuration not stated)	311 (≈ 1400 µM)	259 (≈ 1170 µM)	517 (≈ 2340 µM)	413 (≈ 1870 µM)						
COC(=O)Nc1nc2ccccc2[nH]1 [CARBENDAZIM]									80	75
CCCCCCCO/N=C(C)/C=C/C1C(C)=CCCC1(C)C (configuration not stated)	717 (≈ 2350 µM)	975 (≈ 3190 µM)	392 (≈ 1280 µM)	919 (≈ 3010 µM)						
CC1=CCCC(C)(C)C1/C=C/C(C)=N\OC(C)C (configuration not stated)	198 (≈ 794 µM)	129 (≈ 517 µM)	190 (≈ 764 µM)	116 (≈ 467 µM)						
CC1=CCCC(C)(C)C1/C=C/C(C)=N\OCC(C)C (configuration not stated)	101 (≈ 383 µM)	47.6 (≈ 181 µM)	79 (≈ 300 µM)	58.7 (≈ 223 µM)						
CCCO/N=C(C)\C=C\C1C(C)=CCCC1(C)C (configuration not stated)	236 (≈ 945 µM)	132 (≈ 530 µM)	220 (≈ 881 µM)	157 (≈ 629 µM)						
CC1=CCCC(C)(C)C1/C=C/C(C)=N/OC(C)C (configuration not stated)	126 (≈ 505 µM)	35.5 (≈ 142 µM)	182 (≈ 729 µM)	56.6 (≈ 227 µM)						
CCCCCCCCO/N=C(C)/C=C/C1C(C)=CCCC1(C)C (configuration not stated)	824 (≈ 2580 µM)	1040 (≈ 3250 µM)	837 (≈ 2620 µM)	1090 (≈ 3430 µM)						
CCCCCO/N=C(C)/C=C/C1C(C)=CCCC1(C)C (configuration not stated)	94.8 (≈ 342 µM)	43.6 (≈ 157 µM)	32.7 (≈ 118 µM)	39.2 (≈ 141 µM)						
CC1=CCCC(C)(C)C1/C=C/C(C)=N\OCCC(C)C (configuration not stated)	625 (≈ 2250 µM)	367 (≈ 1320 µM)	375 (≈ 1350 µM)	125 (≈ 452 µM)						
CCCCCCCCO/N=C(C)\C=C\C1C(C)=CCCC1(C)C (configuration not stated)	1110 (≈ 3470 µM)	1360 (≈ 4250 µM)	584 (≈ 1830 µM)	1610 (≈ 5050 µM)						
